Data: ChEMBL document CHEMBL5532650, “Discovery of an orally active nitrothiophene-based antitrypanosomal agent” (Eur J Med Chem, 2024)
Active and inactive are the calls of the source. The calls are words filed in the database; no cut-off is given here.

Tests used:
[1] = system: Trypanosoma brucei gambiense; assay: Antitrypanosomal activity against bloodstream forms of Trypanosoma brucei gambiense 130R assessed as growth inhibition incubated for 68 hrs followed by treated with resazurin 4 to 6 hrs by resazurin based fluorescence assay; type: functional, organism-based
How it was run: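 Bloodstream 130R at 4x10^4 parasites/well in HMI-9 with 15% heat-inactivated fetal calf and 5% human serum. Eleven 3-fold dilutions spanned 100 to 0.002 μM. Plates ran 68 h at 37 °C in 5% CO2, then resazurin for 4–6 h. Fluorescence read at ex/em 536/588 nm; melarsoprol was the control.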

[2] = system: Trypanosoma brucei rhodesiense; assay: Antitrypanosomal activity against bloodstream forms of Trypanosoma brucei rhodesiense STIB 900 assessed as growth inhibition incubated for 70 hrs followed by treated with resazurin 2 to 4 hrs by resazurin based fluorescence assay; type: functional, organism-based
How it was run: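 Bloodstream STIB 900 at 2x10^4 parasites/well in HMI-9 with 15% heat-inactivated horse serum. Eleven 3-fold dilutions spanned 100 to 0.002 μM. Plates ran 70 h at 37 °C in 5% CO2, then resazurin for 2–4 h. Fluorescence read at ex/em 536/588 nm; melarsoprol was the control.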

[3] = Metabolic stability in mouse liver microsomes assessed as half life at 0.1 uM measured for every 15 mins by HPLC-MS/MS analysis; type: ADME, Microsome; settings: 0.25 h
[4] = system: Trypanosoma brucei rhodesiense; assay: Inhibition of Trypanosoma brucei rhodesiense MVAT4 strain Cathepsin-L expressed in Pichia pastoris at 10 uM relative to control
How it was run: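 Trypanosomal cathepsin L, expressed in Pichia pastoris and purified, was tested at 10 μM after 1 hour. The read-out was percentage inhibition, with E-64 as positive control.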

[5] = Selectivity index, ratio of CC50 for cytotoxicity against human HepG2 cells to EC50 for Antitrypanosomal activity against bloodstream forms of Trypanosoma brucei brucei strain 427; type: toxicity, cell-based; settings: read-out: Selectivity Index
[6] = Metabolic stability in mouse liver S9 fraction assessed as half life at 0.1 uM measured for every 15 mins by HPLC-MS/MS analysis; type: ADME, subcellular; settings: s9, 0.25 h
[7] = Selectivity index, ratio of CC50 for cytotoxicity against human HepG2 cells to EC50 for Antitrypanosomal activity against bloodstream forms of Trypanosoma brucei rhodesiense STIB 900; type: toxicity, cell-based
[8] = system: HepG2; assay: (§1) Cytotoxicity against human HepG2 cells assessed as cell growth measured after 72 hrs mby MTT assay; type: toxicity, cell-based; settings: hepg2, 72 h
How it was run: (§2)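 HepG2 in DMEM:F12 with 10% FBS were seeded at 5 x 10^5 cells/mL and allowed 18-24 h. Compounds in DMSO over 0.01–300 μM for 72 h. MTT was then added for 30 min, formazan dissolved in DMSO and absorbance read at 550 nm. Triplicates; SDS (10%) and podophyllotoxin were the controls. CC50 = half-maximal cellular viability.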

[9] = system: Trypanosoma brucei brucei; assay: Antitrypanosomal activity against bloodstream forms of Trypanosoma brucei brucei strain 427 assessed as growth inhibition measured after 48 hrs by Alamar blue assay; type: functional, organism-based; settings: Trypanosoma brucei, 427, 48 h
How it was run: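 Bloodstream T. b. brucei 427 at 5 x 10^3 cells/well in supplemented HMI-9 with 10% FBS. Compounds in DMSO over 0.01–50 μM, triplicates. After 48 h exposure, Alamar blue was added for 4 h at 37°C. Fluorescence read at ex/em 530/590 nm; suramin was the positive control. EC50 = half-maximal trypanosomal viability.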

[10] = Selectivity index, ratio of CC50 for cytotoxicity against human HepG2 cells to EC50 for Antitrypanosomal activity against bloodstream forms of Trypanosoma brucei gambiense 130R; type: toxicity, cell-based
[11] = as §1; type: toxicity, cell-based; settings: HepG2 cells; how it was run: as §2
[12] = Volume of distribution at steady state in C57BL/6 mouse at 1 mg/kg, iv measured upto 24 hrs by LC-MS/MS analysis; type: ADME, organism-based; settings: in vivo, read-out: Vdss
How it was run: (§3)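 Fasted male C57BL/6 mice (n = 3/group) were given a single IV dose of 1 mg/kg. Vehicle was 5% DMSO, 10% solutol and 85% PBS with 20% Captisol, at 1 mL/kg. Blood was taken at 0.083, 0.25, 0.5, 1, 2, 4, 6, 8 and 24 h and spun at 4°C to plasma. Plasma levels were measured by LC-MS/MS and parameters derived by non-compartmental analysis.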

[13] = Clearance in C57BL/6 mouse at 1 mg/kg, iv measured upto 24 hrs by LC-MS/MS analysis; type: ADME, organism-based; settings: in vivo; how it was run: as §3
[14] = AUC (0 to infinity) in C57BL/6 mouse at 5 mg/kg, po measured upto 24 hrs by LC-MS/MS analysis; settings: in vivo
[15] = Tmax in C57BL/6 mouse at 5 mg/kg, po measured upto 24 hrs by LC-MS/MS analysis; settings: in vivo
[16] = system: Trypanosoma brucei brucei; assay: In vivo antitrypanosomal activity against Trypanosoma brucei brucei AnTat1.1 trypomastigotes expressing Renilla luciferase infected in BALB/c mouse assessed suppression of parasite growth at 100 mg/kg, ip treated for 5 days; settings: time 5.0 day
[17] = Half life in C57BL/6 mouse at 5 mg/kg, po measured upto 24 hrs by LC-MS/MS analysis; settings: in vivo
[18] = Oral bioavailability in C57BL/6 mouse at 5 mg/kg measured upto 24 hrs by LC-MS/MS analysis; settings: in vivo
[19] = system: Trypanosoma brucei brucei; assay: In vivo antitrypanosomal activity against Trypanosoma brucei brucei AnTat1.1 trypomastigotes expressing Renilla luciferase infected in BALB/c mouse assessed reduction in parasitemia at 100 mg/kg, po treated for 5 days; settings: time 5.0 day
[20] = Mean residence time in C57BL/6 mouse at 1 mg/kg, iv measured upto 24 hrs by LC-MS/MS analysis; type: ADME, organism-based; settings: in vivo; how it was run: as §3
[21] = AUC (0 to infinity) in C57BL/6 mouse at 1 mg/kg, iv measured upto 24 hrs by LC-MS/MS analysis; type: ADME, organism-based; settings: in vivo; how it was run: as §3
[22] = AUC (0 to t) in C57BL/6 mouse at 1 mg/kg, iv measured upto 24 hrs by LC-MS/MS analysis; type: ADME, organism-based; settings: in vivo; how it was run: as §3
[23] = Cmax in C57BL/6 mouse at 5 mg/kg, po measured upto 24 hrs by LC-MS/MS analysis; settings: in vivo
[24] = Initial plasma concentration in C57BL/6 mouse at 1 mg/kg, iv measured upto 24 hrs by LC-MS/MS analysis; type: ADME, organism-based; how it was run: as §3
[25] = Half life in C57BL/6 mouse at 1 mg/kg, iv measured upto 24 hrs by LC-MS/MS analysis; type: ADME, organism-based; settings: in vivo; how it was run: as §3
[26] = system: Trypanosoma brucei brucei; assay: In vivo antitrypanosomal activity against Trypanosoma brucei brucei AnTat1.1 trypomastigotes expressing Renilla luciferase infected in BALB/c mouse assessed suppression of parasite growth at 100 mg/kg, po treated for 5 days; settings: time 5.0 day
[27] = AUC (0 to t) in C57BL/6 mouse at 5 mg/kg, po measured upto 24 hrs by LC-MS/MS analysis; settings: in vivo
[28] = Mean residence time in C57BL/6 mouse at 5 mg/kg, po measured upto 24 hrs by LC-MS/MS analysis; settings: in vivo
[29] = Apparent volume of distribution in C57BL/6 mouse at 1 mg/kg, iv measured upto 24 hrs by LC-MS/MS analysis; type: ADME, organism-based; settings: in vivo, read-out: Vz; how it was run: as §3
[30] = system: Trypanosoma brucei rhodesiense; assay: In vivo antitrypanosomal activity against Trypanosoma brucei rhodesiense infected in female NMRI mouse assessed survival rate at 200 mg/kg, po qd measured upto 60 days; settings: time <= 60.0 day
[31] = Half life in mouse at 25 mg/kg, po; type: ADME, organism-based; settings: in vivo
[32] = Tmax in mouse at 25 mg/kg, po; type: ADME, organism-based; settings: in vivo

Row | SMILES | EC50 [1] [µM] | EC50 [2] [µM] | t1/2 [3] [min] | inhibition [4] | selectivity ratio [5] | CC50 [8] [µM] | EC50 [9] [µM] | also measured
1 | O=C(NC/C=C/S(=O)(=O)c1ccccc1)c1ccc([N+](=O)[O-])o1 | 0.2 | 1.77 | > 60 | 17.7% | 60.6 | 59.4 | 0.98 | t1/2 [6]: 12.99 min; selectivity ratio [7]: 33.5
2 | CNC(=O)CCCNC(=O)c1cccs1 |  |  |  | inactive |  | > 300 | > 30 | 
3 | CNC(=O)/C=C/CNC(=O)c1ccc([N+](=O)[O-])o1 | 0.47 | 0.22 |  | 17% |  | > 75 | 1.69 | 
4 | CNC(=O)CCCNC(=O)c1ccc([N+](=O)[O-])s1 | 1.88 | 1.96 |  | inactive | 16.9 | 69.5 | 4.12 | selectivity ratio [10]: 37; selectivity ratio [7]: 35.5
5 | O=C(NC/C=C/S(=O)(=O)c1ccccc1)c1ccco1 |  |  |  | 30.6% | 34 | 66.3 | 1.95 | 
6 | O=C(NC/C=C/S(=O)(=O)c1ccccc1)c1ccc([N+](=O)[O-])s1 | 0.32 | 0.61 |  |  |  | 20.4 | 6.35 | 
7 | Cc1ncc([N+](=O)[O-])n1CC(=O)N[C@H](/C=C/S(=O)(=O)c1ccccc1)CCc1ccccc1 |  |  |  | 44.1% |  | > 300 | > 50 | 
8 | CS(=O)(=O)/C=C/CNC(=O)c1ccc([N+](=O)[O-])o1 | 0.06 | 0.05 | > 60 | 21.2% | 49.5 | 21.8 | 0.44 | 
9 | O=C(NCCCS(=O)(=O)c1ccccc1)c1ccc([N+](=O)[O-])o1 |  |  |  | 15% | 45 | 44.6 | 0.99 | 
10 | O=C(N[C@H](/C=C/S(=O)(=O)c1ccccc1)CCc1ccccc1)c1ccc([N+](=O)[O-])o1 | 0.07 | 2.73 |  | 78.1% |  |  | 0.11 | CC50 at 72 h [11]: 5.17 µM
11 | CNC(=O)/C=C/CNC(=O)c1ccc([N+](=O)[O-])s1 | 0.13 | 0.14 | > 60 | 43.9% |  | > 75 | 0.54 | Vd [12]: 1.6 L/kg; clearance [13]: 48.8 mL/min/kg; AUC [14]: 1702.8 ng·h/mL; Tmax [15]: 18 min; Activity [16]: Active; half-life [17]: 30 min; F [18]: 99.2%; t1/2 [6]: > 60 min; Activity [19]: Active; MRT [20]: 30 min; AUC [21]: 343.2 ng·h/mL; AUC(0-t) at 24 h [22]: 333 ng·h/mL; Cmax [23]: 1650 ng/mL; C0 at 24 h [24]: 636 ng/mL; half-life [25]: 24 min; Activity [26]: Active; AUC(0-t) at 24 h [27]: 1700 ng·h/mL; MRT [28]: 54 min; Vd [29]: 1.7 L/kg; Activity [30]: Active
12 | CSc1ccc(OCc2ncc([N+](=O)[O-])n2C)cc1 [FEXINIDAZOLE] |  |  |  |  |  |  |  | half-life [31]: 48 min; Tmax [32]: 15 min
13 | O=C(N[C@H](/C=C/S(=O)(=O)c1ccccc1)CCc1ccccc1)c1cc(Cl)c([N+](=O)[O-])[nH]1 |  |  |  | 26.7% |  | > 160 | 31.2 | 
14 | Nc1nc(N)nc(Nc2ccc([As]3SCC(CO)S3)cc2)n1 (stereo not given) [MELARSOPROL] | 0.01 | 0.01 |  |  |  |  |  | 
15 | CS(=O)(=O)CCCNC(=O)c1ccc([N+](=O)[O-])s1 |  |  |  | 11.1% | 76.4 | 98.6 | 1.29 | 
16 | CS(=O)(=O)CCCNC(=O)c1cccs1 |  |  |  | inactive |  | > 150 | > 30 | 
17 | CNC(=O)/C=C/[C@H](CCc1ccccc1)NC(=O)c1ccc([N+](=O)[O-])s1 | 0.03 | 0.04 | > 60 | 58.4% | 333 | 60 | 0.18 | selectivity ratio [10]: 2000; t1/2 [6]: 19.49 min; selectivity ratio [7]: 1500
18 | CNC(=O)/C=C/[C@H](CCc1ccccc1)NC(=O)c1ccc([N+](=O)[O-])o1 | 0.06 | 0.14 | > 60 | 54.8% | 139 | 41.7 | 0.3 | selectivity ratio [10]: 694; t1/2 [6]: 20.49 min; selectivity ratio [7]: 298
19 | CS(=O)(=O)/C=C/CNC(=O)c1ccc([N+](=O)[O-])s1 | 0.25 | 0.12 | > 60 | 23.2% | 154 | 98.7 | 0.64 | selectivity ratio [10]: 395; t1/2 [6]: > 60 min; selectivity ratio [7]: 822
20 | CS(=O)(=O)/C=C/CNC(=O)c1cccs1 |  |  |  | 23.6% |  | > 300 | > 30 | 
